The results in this text go back to ChEMBL document CHEMBL4304753, “Identification of New Small-Molecule Inducers of Estrogen-related Receptor α (ERRα) Degradation” (ACS Med Chem Lett, 2019).

Calls of active or inactive are those of the source. The rule behind the calls is not given here.

The target in assay [1] is T1, von Hippel-Lindau disease tumor suppressor/Steroid hormone receptor ERR1 (Homo sapiens) (UniProt P11474+P40337). The experiment in a line: Protac activity at VHL/ERRalpha in human MDA-MB-231 cells assessed as induction of […] degradation at 300 nM incubated for 4 hrs by Western blot analysis relative to control. Format: cell-based. Put shortly:
(§1)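 MDA-MB-231 breast cancer cells were treated at the indicated concentrations for 4.0 h. ERRα protein was measured by Western blot, and % degradation was derived by densitometric image analysis. Values are means of at least three independent experiments.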

Assay [2] has as its target T1, von Hippel-Lindau disease tumor suppressor/Steroid hormone receptor ERR1 (Homo sapiens). The experiment in a line: Protac activity at VHL/ERRalpha in human MDA-MB-231 cells assessed as induction of […] degradation at 100 nM incubated for 4 hrs by Western blot analysis relative to control. Format: cell-based. Put shortly:
as §1

The target is the same in assay [3]. The experiment in a line: Protac activity at VHL/ERRalpha in human MDA-MB-231 cells assessed as induction of […] degradation at 30 nM incubated for 4 hrs by Western blot analysis relative to control. Format: cell-based. Put shortly:
as §1

For assay [4], the target named is T2, Steroid hormone receptor ERR1 (Homo sapiens, UniProt P11474).
T2 sequence (P11474 whole entry): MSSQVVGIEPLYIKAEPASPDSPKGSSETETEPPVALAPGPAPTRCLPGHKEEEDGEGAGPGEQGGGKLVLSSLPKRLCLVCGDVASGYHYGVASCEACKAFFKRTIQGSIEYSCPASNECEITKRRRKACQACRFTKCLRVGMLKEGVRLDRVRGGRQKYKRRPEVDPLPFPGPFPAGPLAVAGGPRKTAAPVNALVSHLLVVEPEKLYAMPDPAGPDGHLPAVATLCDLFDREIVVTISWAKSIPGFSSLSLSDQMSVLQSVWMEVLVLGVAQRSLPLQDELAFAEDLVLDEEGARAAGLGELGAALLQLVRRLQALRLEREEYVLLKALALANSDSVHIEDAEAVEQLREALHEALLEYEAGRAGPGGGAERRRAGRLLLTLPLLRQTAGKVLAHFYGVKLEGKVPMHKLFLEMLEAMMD
The assay can be described thus: Binding affinity to GST-tagged ERRalpha-LBD (unknown origin) using fluorescein-conjugated coactivator PGC-1alpha incubated for 1 hr by TR-FRET assay.

The target in assay [5] is T1, von Hippel-Lindau disease tumor suppressor/Steroid hormone receptor ERR1 (Homo sapiens). The assay can be described thus: Protac activity at VHL/ERRalpha in human MDA-MB-231 cells assessed as induction of […] degradation at 1 uM incubated for 4 hrs by Western blot analysis. Format: cell-based. Put shortly:
as §1

The target is the same in assay [6]. The experiment in a line: Protac activity at VHL/ERRalpha in human MDA-MB-231 cells assessed as induction of […] degradation at 10 nM incubated for 4 hrs by Western blot analysis relative to control. Format: cell-based. Put shortly: as §1
Assay [7] shares this target. The assay can be described thus: Protac activity at VHL/ERRalpha in epoxomicin pre-treated human MDA-MB-231 cells assessed as induction of […] degradation at 30 nM incubated for 4 hrs by Western blot analysis. Format: cell-based. Put shortly:
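Before treatment with PROTAC at 30 nM for 4.0 h, MDA-MB-231 cells were preincubated with the proteasome inhibitor epoxomicin. ERRα protein was then assessed by Western blot.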

The target is the same in assay [8]. The experiment in a line: Protac activity at VHL/ERRalpha in human MDA-MB-231 cells assessed as induction of […] degradation at 3.0 nM incubated for 4 hrs by Western blot analysis. Format: cell-based. Put shortly:
as §1

The target is the same in assay [9]. The assay can be described thus: Protac activity at VHL/ERRalpha in human MDA-MB-231 cells assessed as induction of […] degradation incubated for 4 hrs by Western blot analysis. Format: cell-based. In short, it runs like this:
as §1

The target is the same in assay [10]. The assay can be described thus: Protac activity at VHL/ERRalpha in human MDA-MB-231 cells assessed as decrease in PDK4 protein expression level at 100 nM incubated for 24 hrs by Western blot analysis. Format: cell-based. In short, it runs like this:
(§2)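 MDA-MB-231 breast cancer cells were exposed to the degrader for 24 h. Protein levels of the ERRα downstream targets ATP5B, MCAD and PDK4 were then assessed by Western blot.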

The target in assay [11] is von Hippel-Lindau disease tumor suppressor/Steroid hormone receptor ERR2 (Homo sapiens) (UniProt O95718+P40337). The experiment in a line: Protac activity at VHL/ERRbeta in human MDA-MB-231 cells assessed as induction of […] degradation up to 10 uM incubated for 4 hrs by Western blot analysis. Format: cell-based. In short, it runs like this:
(§3)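 Levels of the ERRβ and ERRγ homologues were assessed by Western blot in MDA-MB-231 cells after 4.0 h treatment at concentrations up to 10.0 μM.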

Assay [12] has as its target T1, von Hippel-Lindau disease tumor suppressor/Steroid hormone receptor ERR1 (Homo sapiens). The experiment in a line: Protac activity at VHL/ERRalpha in human MDA-MB-231 cells assessed as decrease in MCAD protein expression level at 100 nM incubated for 24 hrs by Western blot analysis. Format: cell-based. In short, it runs like this:
as §2

Assay [13] has the same target. The experiment in a line: Protac activity at VHL/ERRalpha in human MDA-MB-231 cells assessed as induction of […] degradation incubated for 0.5 to 4 hrs by Western blot analysis. Format: cell-based. In short, it runs like this:
(§4)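 For the time course, MDA-MB-231 cells were exposed to PROTAC at 30 nM. ERRα protein was sampled from 30 min up to 48 h after treatment and analysed by Western blot.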

Assay [14] shares this target. The assay can be described thus: Protac activity at VHL/ERRalpha in human MDA-MB-231 cells assessed as induction of […] degradation incubated for 48 hrs by Western blot analysis. Format: cell-based. Put shortly:
as §4

Assay [15] deals with von Hippel-Lindau disease tumor suppressor/Estrogen-related receptor gamma (Homo sapiens) (UniProt P62508+P40337). The experiment in a line: Protac activity at VHL/ERRgamma in human MDA-MB-231 cells assessed as induction of […] degradation up to 10 uM incubated for 4 hrs by Western blot analysis. Format: cell-based. In short, it runs like this:
as §3

The target of assay [16] is T1, von Hippel-Lindau disease tumor suppressor/Steroid hormone receptor ERR1 (Homo sapiens). The assay can be described thus: Protac activity at VHL/ERRalpha in human MDA-MB-231 cells assessed as decrease in ATP5B protein expression level at 100 nM incubated for 24 hrs by Western blot analysis. Format: cell-based. Put shortly: as §2
For assay [17], the target named is T3, Steroid hormone receptor ERR1 (Homo sapiens) (UniProt P11474).
T3 sequence (whole entry): T2 sequence (P11474 whole entry)
The assay can be described thus: Ratio of IC50 for XCT790 to IC50 for test compound for binding affinity to GST-tagged ERRalpha-LBD (unknown origin) using fluorescein-conjugated coactivator PGC-1alpha incubated for 1 hr by TR-FRET assay.

T1 sequence (P40337 whole entry, looked up, one chain of several): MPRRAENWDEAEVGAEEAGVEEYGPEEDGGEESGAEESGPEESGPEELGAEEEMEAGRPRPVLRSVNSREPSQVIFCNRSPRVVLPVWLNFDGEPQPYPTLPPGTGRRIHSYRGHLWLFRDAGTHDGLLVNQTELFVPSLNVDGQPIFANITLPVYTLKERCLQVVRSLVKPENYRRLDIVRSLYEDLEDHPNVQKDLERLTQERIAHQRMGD
Chain of von Hippel-Lindau disease tumor suppressor/Steroid hormone receptor ERR2 (Homo sapiens) (O95718 whole entry, looked up): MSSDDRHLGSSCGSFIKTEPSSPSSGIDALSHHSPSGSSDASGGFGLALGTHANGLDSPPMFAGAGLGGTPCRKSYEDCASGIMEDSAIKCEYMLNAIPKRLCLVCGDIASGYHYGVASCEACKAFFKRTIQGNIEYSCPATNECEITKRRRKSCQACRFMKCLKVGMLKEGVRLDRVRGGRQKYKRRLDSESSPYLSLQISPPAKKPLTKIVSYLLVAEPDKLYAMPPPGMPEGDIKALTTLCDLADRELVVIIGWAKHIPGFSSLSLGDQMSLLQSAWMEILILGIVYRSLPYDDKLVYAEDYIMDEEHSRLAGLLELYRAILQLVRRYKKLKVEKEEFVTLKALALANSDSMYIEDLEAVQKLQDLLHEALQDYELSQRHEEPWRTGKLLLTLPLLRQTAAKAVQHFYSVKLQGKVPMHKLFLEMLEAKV
Chain of von Hippel-Lindau disease tumor suppressor/Steroid hormone receptor ERR2 (Homo sapiens) (P40337 whole entry, looked up): as the sequence (P40337 whole entry, looked up, one chain of several) above
Chain of von Hippel-Lindau disease tumor suppressor/Estrogen-related receptor gamma (Homo sapiens) (P40337 whole entry, looked up): as the sequence (P40337 whole entry, looked up, one chain of several) above
Chain of von Hippel-Lindau disease tumor suppressor/Estrogen-related receptor gamma (Homo sapiens) (P62508 whole entry, looked up): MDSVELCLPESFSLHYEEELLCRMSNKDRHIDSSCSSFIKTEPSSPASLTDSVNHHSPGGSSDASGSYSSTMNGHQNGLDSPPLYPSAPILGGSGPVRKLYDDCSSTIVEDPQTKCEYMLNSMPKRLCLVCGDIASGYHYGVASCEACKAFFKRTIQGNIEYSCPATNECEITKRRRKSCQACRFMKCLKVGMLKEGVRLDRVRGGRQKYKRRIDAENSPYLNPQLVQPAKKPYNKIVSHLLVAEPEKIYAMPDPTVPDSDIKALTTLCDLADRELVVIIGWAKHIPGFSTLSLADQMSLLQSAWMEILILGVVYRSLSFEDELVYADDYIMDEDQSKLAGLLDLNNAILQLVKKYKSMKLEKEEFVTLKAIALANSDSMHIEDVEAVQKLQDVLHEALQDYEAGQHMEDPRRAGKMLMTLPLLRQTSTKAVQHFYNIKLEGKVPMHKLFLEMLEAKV

For the compound `COc1cc(/C=C(\C#N)C(=O)NCCOCCOCCOCCC(=O)N[C@H](C(=O)N2C[C@H](O)C[C@H]2C(=O)NCc2ccc(-c3scnc3C)cc2)C(C)(C)C)ccc1OCc1ccc(C(F)(F)F)cc1C(F)(F)F`, the Activity came out at 10% in assay [1], 4% in assay [2] and 0% in [3]. In assay [4], this compound displayed an IC50 of 7 nM.
`COC(=O)/C(C#N)=C/c1ccc(OCc2ccc(C(F)(F)F)cc2C(F)(F)F)c(OC)c1` displayed an IC50 in assay [4] of 20.3 nM.
In the case of `COc1cc(/C=C(\C#N)C(=O)NCCCC(=O)N[C@H](C(=O)N2C[C@H](O)C[C@H]2C(=O)NCc2ccc(-c3scnc3C)cc2)C(C)(C)C)ccc1OCc1ccc(C(F)(F)F)cc1C(F)(F)F`, the values for the Activity in assay [2] and in assay [3] were 85% and 58%, respectively. In addition, the IC50 in [4] turned out to be 6.33 nM.
Consider `COc1cc(/C=C(\C#N)C(=O)NCCCCCCCC(=O)N[C@H](C(=O)N2C[C@H](O)C[C@H]2C(=O)NCc2ccc(-c3scnc3C)cc2)C(C)(C)C)ccc1OCc1ccc(C(F)(F)F)cc1C(F)(F)F`, for which the Activity is 9% in assay [2] and 3% in assay [3]. The compound also displayed an IC50 in [4] of 7.67 nM.
For `COc1cc(/C=C(\C#N)C(=O)NCCOCC(=O)N[C@H](C(=O)N2C[C@H](O)C[C@H]2C(=O)NCc2ccc(-c3scnc3C)cc2)C(C)(C)C)ccc1OCc1ccc(C(F)(F)F)cc1C(F)(F)F`, the Activity in [2] is 92%; in [3], 79%. This compound also gave an IC50 in assay [4] of 11.3 nM.
Regarding `COc1cc(/C=C(\C#N)C(=O)NCCOCCC(=O)O)ccc1OCc1ccc(C(F)(F)F)cc1C(F)(F)F`, the outcome in [5] was inactive. In assay [4], this compound displayed an IC50 of 4.67 nM.
For the compound `COc1cc(/C=C(\C#N)C(=O)NCCCCCCC(=O)N[C@H](C(=O)N2C[C@H](O)C[C@H]2C(=O)NCc2ccc(-c3scnc3C)cc2)C(C)(C)C)ccc1OCc1ccc(C(F)(F)F)cc1C(F)(F)F`, the Activity came out at 71% in assay [2] and 23% in [3]. Moreover, in assay [4], the IC50 turned out to be 12.3 nM.
For the compound `COCCNC(=O)/C(C#N)=C/c1ccc(OCc2ccc(C(F)(F)F)cc2C(F)(F)F)c(OC)c1`, the IC50 in assay [4] was 4.33 nM.
`COc1cc(/C=C(\C#N)C(=O)NCCOCCC(=O)N[C@H](C(=O)N2C[C@H](O)C[C@H]2C(=O)NCc2ccc(-c3scnc3C)cc2)C(C)(C)C)ccc1OCc1ccc(C(F)(F)F)cc1C(F)(F)F`: the Activity in assay [2] amounted to 89%; in assay [3] it was 63%; in [6], 25%. Moreover, the IC50 in assay [4] was determined as 9.33 nM.
Consider `COc1cc(/C=C(\C#N)C(=O)NCCCCC(=O)N[C@H](C(=O)N2C[C@@H](O)C[C@H]2C(=O)NCc2ccc(-c3scnc3C)cc2)C(C)(C)C)ccc1OCc1ccc(C(F)(F)F)cc1C(F)(F)F`, for which the Activity in assay [3] was found to be 6%. This compound also showed an IC50 in assay [4] of 5.33 nM.
Take `COc1cc(/C=C(\C#N)C(=O)NCCCCC(=O)N[C@H](C(=O)N2C[C@H](O)C[C@H]2C(=O)NCc2ccc(-c3scnc3C)cc2)C(C)(C)C)ccc1OCc1ccc(C(F)(F)F)cc1C(F)(F)F`: the outcome in assay [7], in assay [11], in assay [14] and in [15] was inactive. Besides, the outcome in assay [8], in [10], in [12], in assay [13] and in assay [16] was Active. Besides, the Activity was 96% in [2], “Dose-dependent effect” in assay [9], 83% in assay [3] and 39% in assay [6]. This compound had an IC50 in assay [4] of 12.7 nM.
As to `Cc1ncsc1-c1ccc(CNC(=O)[C@@H]2C[C@@H](O)CN2C(=O)[C@@H](N)C(C)(C)C)cc1`, the result in assay [5] was inactive.
Regarding `COc1cc(/C=C(\C#N)C(=O)O)ccc1OCc1ccc(C(F)(F)F)cc1C(F)(F)F`, the Ratio IC50 in [17] is 11. Further, the IC50 in assay [4] came to 5.67 nM.
As for `COc1cc(/C=C(\C#N)C(=O)NCCCCCC(=O)N[C@H](C(=O)N2C[C@H](O)C[C@H]2C(=O)NCc2ccc(-c3scnc3C)cc2)C(C)(C)C)ccc1OCc1ccc(C(F)(F)F)cc1C(F)(F)F`, the Activity in [2] was determined as 78%; in assay [3], 58%. In addition, the IC50 in assay [4] came to 5.67 nM.
In the case of `COc1cc(/C=C2\SC(=O)N(CCOCCC(=O)N[C@H](C(=O)N3C[C@H](O)C[C@H]3C(=O)NCc3ccc(-c4scnc4C)cc3)C(C)(C)C)C2=O)ccc1Oc1ccc(C#N)cc1C(F)(F)F`, the Activity in assay [2] stood at 40%; in assay [3], 1%. For the same compound, in assay [4], the IC50 was 8 nM.
`COc1cc(/C=C(\C#N)C(=O)NCCOCCOCCC(=O)N[C@H](C(=O)N2C[C@H](O)C[C@H]2C(=O)NCc2ccc(-c3scnc3C)cc2)C(C)(C)C)ccc1OCc1ccc(C(F)(F)F)cc1C(F)(F)F`: the Activity in [1] worked out at 19%; in assay [2] it was 15%; in assay [3], 0%. In [4], this compound yielded an IC50 of 5.33 nM.
`COc1cc(/C=C(\C#N)C(=O)NCCCCC(=O)O)ccc1OCc1ccc(C(F)(F)F)cc1C(F)(F)F` registered an IC50 in assay [4] of 6 nM. That is a single-digit nanomolar value.
`COc1cc(/C=C(\C#N)C(N)=O)ccc1OCc1ccc(C(F)(F)F)cc1C(F)(F)F` yielded an IC50 in assay [4] of 4.33 nM.
Consider `COc1cc(/C=C(\C#N)C(=O)NCCC(=O)N[C@H](C(=O)N2C[C@H](O)C[C@H]2C(=O)NCc2ccc(-c3scnc3C)cc2)C(C)(C)C)ccc1OCc1ccc(C(F)(F)F)cc1C(F)(F)F`, for which the Activity came out at 50% in [2] and 28% in assay [3]. This compound yielded an IC50 in assay [4] of 7.33 nM.
